Runt-SMMHC FRET = inhibitors of RUNX1 Runt–CBFb-SMMHC binding, primary screen, biochemical, FRET, Cerulean-Runt, Venus-CBFb-SMMHC, uHTS; inhibition, % at 20 µM; actives 0.74% (n = 220,000); Runt-related transcription factor 1 (Homo sapiens) + Core-binding factor subunit beta …; AID 1434, 2008; Cerulean-Runt/Venus-CBFb-SMMHC FRET ratio 530/480, 1 h;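 active = mean inhibition across duplicate retests at 20 µM reaching about 50%, limit read from the data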;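 also: inhibitors lower the FRET ratio by blocking Runt binding to CBFb-SMMHC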
FAS-TE inh = FAS thioesterase domain inhibitors, primary screen, biochemical, fluorescence intensity, uHTS; Fatty acid synthase (Homo sapiens), P49327; recombinant FAS-TE, OMFH fluorogenic substrate, fluorescence endpoint; inhibition, % at 15 µM; actives 0.67% (n = 360,000); AID 602261, 2012;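 active = compounds whose normalised, plate-corrected inhibition of enzyme fluorescence in the single-dose primary screen is 50% or more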
Target sequence (P49327 whole entry, looked up, the tested form may be a part): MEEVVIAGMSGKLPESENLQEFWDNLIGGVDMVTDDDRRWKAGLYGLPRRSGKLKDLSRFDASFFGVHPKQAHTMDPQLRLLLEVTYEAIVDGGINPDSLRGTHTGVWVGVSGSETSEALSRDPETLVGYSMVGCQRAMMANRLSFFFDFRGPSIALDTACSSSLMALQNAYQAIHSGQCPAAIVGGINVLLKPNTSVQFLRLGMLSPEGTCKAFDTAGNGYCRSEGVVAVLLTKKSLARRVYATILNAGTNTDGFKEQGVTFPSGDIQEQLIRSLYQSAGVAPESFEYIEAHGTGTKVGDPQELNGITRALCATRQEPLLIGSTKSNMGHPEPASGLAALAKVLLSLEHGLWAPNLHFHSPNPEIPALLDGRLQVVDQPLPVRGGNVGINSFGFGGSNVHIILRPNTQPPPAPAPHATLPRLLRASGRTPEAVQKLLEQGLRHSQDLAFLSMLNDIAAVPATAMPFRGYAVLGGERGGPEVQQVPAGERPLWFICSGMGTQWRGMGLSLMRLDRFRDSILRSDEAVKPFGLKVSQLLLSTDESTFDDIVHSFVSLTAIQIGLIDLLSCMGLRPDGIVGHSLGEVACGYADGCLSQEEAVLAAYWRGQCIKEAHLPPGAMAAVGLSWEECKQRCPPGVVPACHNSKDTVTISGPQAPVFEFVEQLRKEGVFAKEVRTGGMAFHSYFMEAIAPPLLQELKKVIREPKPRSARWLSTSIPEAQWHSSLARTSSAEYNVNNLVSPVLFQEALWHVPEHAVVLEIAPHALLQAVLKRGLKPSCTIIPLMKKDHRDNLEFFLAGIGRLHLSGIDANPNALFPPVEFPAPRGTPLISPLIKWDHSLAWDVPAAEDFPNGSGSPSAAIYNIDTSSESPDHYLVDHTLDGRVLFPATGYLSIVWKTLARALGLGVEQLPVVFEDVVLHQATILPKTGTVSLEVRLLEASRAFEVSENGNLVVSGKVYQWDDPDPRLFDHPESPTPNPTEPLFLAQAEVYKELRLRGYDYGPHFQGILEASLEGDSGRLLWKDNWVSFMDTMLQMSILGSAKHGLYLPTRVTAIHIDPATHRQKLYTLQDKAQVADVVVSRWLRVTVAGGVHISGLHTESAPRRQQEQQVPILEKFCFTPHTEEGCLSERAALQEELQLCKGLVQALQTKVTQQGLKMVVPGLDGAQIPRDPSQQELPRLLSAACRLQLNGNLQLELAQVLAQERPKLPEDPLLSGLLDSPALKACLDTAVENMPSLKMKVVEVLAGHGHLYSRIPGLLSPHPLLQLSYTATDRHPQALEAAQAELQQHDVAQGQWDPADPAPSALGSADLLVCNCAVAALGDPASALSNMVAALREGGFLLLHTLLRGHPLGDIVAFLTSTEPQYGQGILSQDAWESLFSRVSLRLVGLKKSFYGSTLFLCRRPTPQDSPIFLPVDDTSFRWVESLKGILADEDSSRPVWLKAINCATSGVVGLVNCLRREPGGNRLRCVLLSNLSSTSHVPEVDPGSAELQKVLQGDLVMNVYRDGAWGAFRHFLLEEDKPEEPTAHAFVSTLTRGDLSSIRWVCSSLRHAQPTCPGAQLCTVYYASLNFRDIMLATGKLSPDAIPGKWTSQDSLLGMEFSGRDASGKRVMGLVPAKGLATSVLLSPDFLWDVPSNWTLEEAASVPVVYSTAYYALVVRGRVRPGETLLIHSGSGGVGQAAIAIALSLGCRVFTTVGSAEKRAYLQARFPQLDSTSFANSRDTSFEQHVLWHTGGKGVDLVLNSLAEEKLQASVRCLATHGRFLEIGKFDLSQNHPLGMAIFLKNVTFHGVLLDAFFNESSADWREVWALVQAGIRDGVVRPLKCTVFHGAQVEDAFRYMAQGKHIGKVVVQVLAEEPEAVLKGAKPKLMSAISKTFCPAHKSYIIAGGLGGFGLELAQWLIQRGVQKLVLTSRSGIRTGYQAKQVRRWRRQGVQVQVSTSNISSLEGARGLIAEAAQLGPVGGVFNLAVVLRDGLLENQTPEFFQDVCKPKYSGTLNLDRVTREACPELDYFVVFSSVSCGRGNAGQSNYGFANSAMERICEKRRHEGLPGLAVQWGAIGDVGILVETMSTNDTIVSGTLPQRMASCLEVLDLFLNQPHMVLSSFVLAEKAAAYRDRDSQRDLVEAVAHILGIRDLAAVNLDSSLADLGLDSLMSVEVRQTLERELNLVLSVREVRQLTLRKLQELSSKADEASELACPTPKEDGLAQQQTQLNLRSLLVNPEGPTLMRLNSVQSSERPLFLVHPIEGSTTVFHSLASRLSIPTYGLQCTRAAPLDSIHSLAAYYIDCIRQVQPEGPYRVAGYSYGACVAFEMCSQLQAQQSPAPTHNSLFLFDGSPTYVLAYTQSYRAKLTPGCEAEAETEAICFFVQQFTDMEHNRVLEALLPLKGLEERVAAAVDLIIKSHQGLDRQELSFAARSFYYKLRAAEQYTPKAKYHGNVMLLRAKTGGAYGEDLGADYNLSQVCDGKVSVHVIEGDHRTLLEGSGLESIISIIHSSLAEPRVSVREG
RanGTP-Impb inh = inhibitors of RanGTP-importin-beta interaction, primary screen, biochemical, FRET, CFP-Ran, YFP-importin-beta, homogeneous | cell-free CFP-Ran/YFP-importin-beta FRET ratio | AID 2216, 2009 | inhibition, % (concentration not given with the values) | Ran GTPase (GTP-bound) - importin-beta complex | actives 1.1% (n = 300,000);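 active = more than half of the replicate wells show a fall in the fluorescence ratio signal beyond about 16%, limit read from the data, passing the limit was not always enough; inconclusive = exactly half of the replicate wells pass the set limit; inactive = fewer than half of replicates pass the limit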
Runt-CBFb FRET = inhibitors of RUNX1 Runt–CBFb binding, primary screen, biochemical, FRET, Cerulean-Runt, Venus-CBFb, uHTS. actives 0.46% (n = 220,000). Runt-related transcription factor 1 (Homo sapiens) + Core-binding factor subunit beta …. Cerulean-Runt/Venus-CBFb FRET ratio 530/480, 1 h. inhibition, % at 20 µM. AID 1496, 2009;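 active = inhibition over about 50% at 20 µM in the single-dose screen, limit read from the data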
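Assay system: Cerulean-Runt domain fusion protein, energy donor; Signal: fluorescence energy transfer, 422 nm excitation, 530/480 nm emission; Timing: 1 h compound exposure, room temperature; Control set: unlabeled CBFb; Medium: Tris buffer pH 7.5 with salts and BSA; Compound: single test concentration of 20 µM, 1% DMSO final; Probe or stimulus: Venus-CBFb 100 nM.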
m-calpain inh = inhibitors of pig calpain II, primary screen, biochemical, fluorogenic peptide substrate, 1536-well; purified calpain II, 30 min; inhibition, % at 16 µM; actives 0.37% (n = 220,000); AID 1236, 2008;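 active = inhibition above about 50%, limit read from the data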
Hits are given with their value; 0 = inactive; ? = inconclusive; - = no result given. Compounds with a hit are over-represented: about 2.1% of the library has one in this group of screens.

SMILES | Runt-SMMHC FRET | FAS-TE inh | RanGTP-Impb inh | Runt-CBFb FRET | m-calpain inh
CCn1nc(NC(=O)Cc2ccc(OC)cc2)c2cc3cccc(C)c3nc21 | 82.5 | 0 | 24.2 | 82.1 | 0
COCCNC(=S)N(CCc1c(C)[nH]c2ccccc12)Cc1cccnc1 | - | 0 | 0 | - | -
COc1ccc(C2C(C(=O)c3cccs3)=C(O)C(=O)N2c2nncs2)cc1 (centres undefined) | 103 | 0 | 0 | 0 | 0
CSc1nc(Oc2ccc(Cl)cc2)c2sccc2n1 | 0 | 0 | 0 | 0 | 0
CCCCN1C(=O)/C(=C2/Sc3ccc(OC)cc3N2CC)SC1=S | - | 0 | 23 | - | -
CCC(=O)Nc1c(S(=O)(=O)c2ccc(C)cc2)c2nc3ccccc3nc2n1C(C)c1ccccc1 (centres undefined) | 74.9 | 0 | 0 | 0 | 0
COC(=O)c1ccc2nc(NC(=O)C(C)C)sc2c1 | 0 | 0 | 30 | 0 | 0
Cc1cccn2c(=O)c3cc(C#N)c(=NC(=O)c4ccncc4)n(CCCOC(C)C)c3nc12 | 0 | 0 | 140 | 97 | 0
CCc1ccc(NC(=O)C(CC)Sc2nc3ccsc3c(=O)n2CCC(=O)O)cc1 (centres undefined) | - | 0 | 0 | - | -
CCOC(=O)CSc1nc(C(C)C)nc2sc(C)c(C)c12 | 0 | 0 | 0 | 0 | 54.5
COc1cccc(N2CCN(c3ccc4nnc(CCC(=O)Nc5ccccn5)n4n3)CC2)c1 | - | 0 | 0 | - | -
C/C(=N\NC(=O)C(=O)Nc1cc(C)ccc1C)c1ccncc1 | 0 | 0 | 0 | 0 | 0
CCC(C(=O)OCC(=O)Nc1ccc(Cl)c(S(=O)(=O)N(C)C)c1)c1ccccc1 (centres undefined) | 0 | 0 | 0 | 0 | 59
CCN(CC)C1CC(=O)N(c2cccc(Cl)c2)C1=O (centres undefined) | - | 0 | 0 | - | -
CCc1ccc(N(CC(=O)NCCc2ccccc2)C(=O)CCC(=O)Nc2ccccn2)cc1 | - | 0 | 0 | - | -
CCOc1ccc(C2C=C(c3ccc(F)cc3)Nc3ncnn32)cc1 (centres undefined) | 62.6 | 0 | 0 | 0 | 0
COc1ccc(/C=C2\OC(=O)c3c(OC)cccc32)cc1OC | 0 | 0 | 38.8 | 0 | 0
CCN(CC)c1ccc2cc(NC(=O)CCC(=O)O)c(=O)oc2c1 | 63 | 0 | 136 | 0 | 0
Cc1cc(=O)oc2cc(OC(=O)c3cncc(Br)c3)ccc12 | 59 | 0 | 0 | 0 | 0
C=CC(=O)N(CCC)C(c1ccccc1)c1ccccc1OC (centres undefined) | - | 0 | 0 | - | -
COc1ccc(OC)c(S(=O)(=O)N/N=C(/C)c2ccc3c(c2)OCO3)c1 | - | 0 | 0 | - | -
Cc1ccsc1C(=O)OCC(=O)NC1CCCC(C)C1C (centres undefined) | - | 0 | - | - | -
COc1ccc(C(=O)OCC(=O)NCC2CCCO2)c(F)c1 (centres undefined) | - | 0 | - | - | -
Cc1cc(C(=O)CN(Cc2ccc(F)cc2)S(=O)(=O)c2ccc3c(c2)OCCO3)c(C)n1C | 0 | 0 | 0 | 0 | 58
CCCCOc1ccc(CONS(=O)(=O)c2ccc(NC(C)=O)cc2)cc1Cl | 0 | 0 | ? | 0 | 50
SMILES | Runt-SMMHC FRET | FAS-TE inh | RanGTP-Impb inh | Runt-CBFb FRET | m-calpain inh
COC(=O)C1=CN(C2CC2)C=C(C(=O)OC)C1c1ccccc1OC | 0 | 0 | 32 | 105 | 0
Cc1csc(NC(=O)c2ccccc2)n1 | - | 0 | ? | - | -
Oc1ccccc1-c1cc(-c2ccc3c(c2)OCCO3)n[nH]1 | 0 | 0 | 0 | 0 | 53.8
COc1ccc(-n2nc(C(=O)NCC(=O)N3CCN(c4ccccn4)CC3)c3ccccc3c2=O)c(OC)c1 | - | 0 | 0 | - | -
CC1=C(C#N)C(C)C2=C(CC(C)(C)CC2=O)N1 (centres undefined) | 50 | 0 | 0 | 0 | 0
Cc1cc(=O)[nH]c(SCC(=O)NN(c2ccccc2)c2ccccc2)n1 | 0 | 0 | 0 | 0 | 0
OC(c1ccccc1)c1ncc(-c2cccc(C(F)(F)F)c2)[nH]1 (centres undefined) | - | 0 | - | - | -
CC(C)C[C@H](NC(=O)c1nc[nH]c1C(=O)N[C@@H](CCCCNC(=O)OC(C)(C)C)C(=O)OC(C)(C)C)C(=O)OCc1ccccc1 | - | 0 | 0 | - | -
Cc1cc(NC(=O)CSc2nc3sc4c(c3c(=O)n2C)CCCC4)no1 | 0 | 0 | 0 | 0 | 52
CCN(CC)c1ccc2cc(/C(N)=N/NC(=O)c3cccs3)c(=O)oc2c1 | 0 | - | 159 | 0 | 0
CCn1nc(NC(=O)c2cccs2)c2cc3ccccc3nc21 | 0 | 0 | 38.8 | 0 | 0
CN(C(=O)CSc1ncnc2sccc12)C1CCCCC1 | - | 0 | - | - | -
CN(C)C(CNC(=O)c1cccc(S(=O)(=O)NCc2ccccc2)c1)c1ccccc1 (centres undefined) | - | 0 | - | - | -
CCCCNC(=O)C1c2ccccc2Oc2ccccc21 | 0 | 0 | 22 | 0 | 0
Clc1ccc(N2N=C(c3cccs3)CC2c2ccco2)cc1 (centres undefined) | 91 | 0 | 0 | - | 0
O=C(N/N=C/c1cc([N+](=O)[O-])ccc1N1CCCCCC1)c1ccccn1 | 0 | 0 | 0 | 0 | 0
COC(=O)C1=CN(Cc2ccc(OC)cc2)C=C(C(=O)OC)C1c1cccs1 | 0 | 0 | 0 | 0 | 0
CN(C(=O)c1cc(-c2ccccc2)on1)C1CCCCC1 | - | 0 | 0 | - | -
CCc1ccc(-n2c(=S)sc3c(=O)n(-c4ccccc4)c(SCC(=O)O)nc32)cc1 | - | 0 | 0 | - | -
CCN(CC)c1ccc2cc(C(N)=O)c(=O)oc2c1 | 95 | 0 | 153 | 0 | 0
COCCCn1c(=NC(=O)c2ccncc2)c(C#N)cc2c(=O)n3cccc(C)c3nc21 | 62 | 0 | 68 | 0 | 0
COc1cc(CN2CCN(C(=O)c3cccc4ccccc34)CC2)cc(OC)c1O | - | 0 | 0 | - | -
CCCc1cc(NCc2ccccn2)n2c(nc3ccccc32)c1C#N | 0 | 0 | 0 | 0 | 0
CCCNc1cc(C)c(C#N)c2nc3ccccc3n12 | 0 | 0 | - | 0 | 0
CCCCN(CC)C(=O)c1cc2cc3ccc(OC)cc3nc2o1 | 0 | 0 | 59 | 0 | 0
Nc1c(S(=O)(=O)c2ccccc2)c2nc3ccccc3nc2n1C1CC1 | 0 | 0 | 0 | 0 | 0
CCN(CC)c1ccc2cc(C(N)=O)c(=N)oc2c1 | 92 | 0 | 151 | 0 | 0
CCOC(=O)c1cnc2ccc(C)cc2c1Sc1ccccc1 | 0 | 0 | 0 | 0 | 0
Cc1ccc(S(=O)(=O)N2CCOCC2)cc1NC(=O)COC(=O)c1cccc(Cl)c1Cl | - | 0 | - | - | -
CCOC(=O)C1=CNS(=O)(=O)NC1c1ccc(C)cc1 (centres undefined) | - | 0 | - | - | -

From PubChem BioAssay
